# Experimental data collected from several papers.
# Each line is one published result; the experiments were not run side by side.
# Target: Tyrosine-protein kinase Lyn (LYN, Homo sapiens, UniProt P07948)
SMILES,test,conditions,measurement,value
N#CC1(c2ccccn2)CCN(Cc2cc(C(=O)O)c(=O)n3ccccc23)CC1,"cell-free assay, competition with immobilised ligand",1 µM,remaining binding,100%
CC(C)(C)c1cc(C=C(C#N)C#N)cc(Br)c1O,"enzyme activity, inhibitor",0.5 µM,remaining activity,74.1%
Cn1cncc1[C@](O)(COc1ccc(C#N)cc1-c1ccc(OC(F)(F)F)cc1)c1ccc(C#N)cc1,"cell-free assay, competition with immobilised ligand",1 µM,remaining binding,90%
Cn1cc(-c2cc(F)cc(N3CCn4c(cc5c4CCCC5)C3=O)c2CO)cc(Nc2ccc(N3CCN(C4COC4)CC3)cn2)c1=O,"enzyme activity, inhibitor",0.1 µM,inhibition,12%
O=c1[nH]c2ccccc2n1C1CCN(Cc2ccc(-c3[nH]c4cc5ncnc5cc4nc3-c3ccccc3)cc2)CC1,enzyme activity,0.5 µM,remaining activity,102%
COc1ncccc1-c1cnn2ccc(N3CCN(C(=O)OC(C)C)CC3)nc12,"binding, competition with immobilised ligand",1 µM,remaining binding,79%
Cc1nn(C)cc1-c1nc2c(N3CCN(Cc4ccc(Cl)cc4)CC3)c(Cl)cnc2[nH]1,"binding, competition with immobilised ligand",1 µM,remaining binding,86%
Cc1ncc(C)n2nc(/C=C/c3nc(N4CCCC4)cc(N4CCOCC4)n3)nc12,"enzyme activity, inhibitor",10 µM,inhibition,-13%
O=C(Nc1cccnn1)N1CCN([C@@H]2CCOc3cc(C(F)(F)F)ccc32)CC1,"enzyme activity, inhibitor",20 µM,inhibition,-4%
